Active and inactive are the calls of the source. No cut-off for these calls is given here.
Experiments:
D(3) dopamine receptor = D(3) dopamine receptor (Homo sapiens, UniProt P35462); experiment: Displacement of [3H]spiperone from human D3 receptor expressed in CHO cells; format: cell-based
Method in brief: (§1)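 Human D2L or D3 receptors stably expressed in CHO cells; [3H]spiperone displacement in 96-well format. Incubation 90 min at 27 °C, ended by rapid filtration. IC50 was converted to Ki by Cheng-Prusoff. At least two independent experiments, each run in triplicate.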

D(4) dopamine receptor = biological target: T1, D(4) dopamine receptor (Homo sapiens, UniProt P21917); experiment: (§2) Displacement of [3H]spiperone from human D4 dopamine receptor expressed in CHO cells; format: cell-based
T1 sequence (P21917 whole entry): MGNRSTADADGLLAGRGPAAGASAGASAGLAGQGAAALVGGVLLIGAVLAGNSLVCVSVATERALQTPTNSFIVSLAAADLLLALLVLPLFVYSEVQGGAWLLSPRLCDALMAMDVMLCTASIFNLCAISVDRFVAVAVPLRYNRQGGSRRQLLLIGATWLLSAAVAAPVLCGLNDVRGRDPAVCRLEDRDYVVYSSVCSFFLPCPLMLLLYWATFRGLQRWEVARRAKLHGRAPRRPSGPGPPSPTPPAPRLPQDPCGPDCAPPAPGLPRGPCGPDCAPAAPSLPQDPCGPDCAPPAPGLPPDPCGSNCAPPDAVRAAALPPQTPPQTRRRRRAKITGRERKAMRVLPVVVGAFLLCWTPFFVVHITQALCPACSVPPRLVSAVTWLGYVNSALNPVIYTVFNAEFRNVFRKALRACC
Method in brief: (§3)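 Human cloned receptors stably expressed: D1 in HEK293 cells with [3H]SCH 23390, and D4.4 in CHO cells with [3H]spiperone. Radioligand displacement was run in 96-well format, incubated 90 min at 27 °C and stopped by rapid filtration. At least two independent experiments, each in triplicate. Ki was calculated from IC50 by Cheng–Prusoff. "No activity" means under 70% displacement at 10^-5 M.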

D(2) dopamine receptor [1] = biological target: T2, D(2) dopamine receptor (Homo sapiens, UniProt P14416); experiment: Activity at human D2L dopamine receptor expressed in HEK293 cells by calcium fluorescence assay; format: functional, cell-based
T2 sequence (P14416 whole entry): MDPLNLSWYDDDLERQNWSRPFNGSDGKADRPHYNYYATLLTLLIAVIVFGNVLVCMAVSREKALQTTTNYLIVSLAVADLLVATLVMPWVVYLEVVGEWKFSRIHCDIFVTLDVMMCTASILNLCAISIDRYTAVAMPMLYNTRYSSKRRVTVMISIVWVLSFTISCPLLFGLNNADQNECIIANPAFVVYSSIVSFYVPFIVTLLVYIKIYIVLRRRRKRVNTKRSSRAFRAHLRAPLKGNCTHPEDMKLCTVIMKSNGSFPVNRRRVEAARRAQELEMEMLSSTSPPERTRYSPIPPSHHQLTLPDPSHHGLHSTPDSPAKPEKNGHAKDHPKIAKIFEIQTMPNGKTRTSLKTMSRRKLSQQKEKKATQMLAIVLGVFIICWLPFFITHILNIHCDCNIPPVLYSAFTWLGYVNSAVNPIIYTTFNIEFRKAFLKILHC

D(1A) dopamine receptor [2] = biological target: T3, D(1A) dopamine receptor (Homo sapiens, UniProt P21728); experiment: Activity at human D1 dopamine receptor expressed in HEK293 cells by calcium fluorescence assay; format: functional, cell-based
T3 sequence (P21728 whole entry): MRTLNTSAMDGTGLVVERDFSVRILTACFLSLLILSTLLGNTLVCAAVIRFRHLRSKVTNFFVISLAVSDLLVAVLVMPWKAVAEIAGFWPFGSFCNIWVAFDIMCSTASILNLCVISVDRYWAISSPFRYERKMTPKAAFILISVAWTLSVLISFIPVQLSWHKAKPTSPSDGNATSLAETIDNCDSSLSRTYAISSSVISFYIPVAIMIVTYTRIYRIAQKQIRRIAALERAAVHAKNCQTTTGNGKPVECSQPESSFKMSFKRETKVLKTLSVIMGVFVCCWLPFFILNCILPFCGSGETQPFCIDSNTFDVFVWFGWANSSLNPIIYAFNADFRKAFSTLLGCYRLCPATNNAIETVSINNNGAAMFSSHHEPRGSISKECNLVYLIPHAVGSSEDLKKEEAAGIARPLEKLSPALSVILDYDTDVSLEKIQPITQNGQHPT
Method in brief: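 Human D1 stably expressed in HEK293 cells. Intracellular Ca2+ was read by fluorescence. Compounds were first checked for any Ca2+ rise on their own, then tested for concentration-dependent suppression of the signal induced by the agonist SKF 38393. Ki was taken from the sigmoidal inhibition curve. Means of three experiments of six values each (±SEM), or of two experiments.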

D(2) dopamine receptor [3] = biological target: T2, D(2) dopamine receptor; experiment: Displacement of [3H]spiperone from human D2L dopamine receptor expressed in CHO cells; format: cell-based; method in brief: as §1
D(1B) dopamine receptor [4] = biological target: T4, D(1B) dopamine receptor (Homo sapiens, UniProt P21918); experiment: Displacement of [3H]SCH 23390 from human D5 dopamine receptor expressed in HEK293 cells; format: cell-based
T4 sequence (P21918 whole entry): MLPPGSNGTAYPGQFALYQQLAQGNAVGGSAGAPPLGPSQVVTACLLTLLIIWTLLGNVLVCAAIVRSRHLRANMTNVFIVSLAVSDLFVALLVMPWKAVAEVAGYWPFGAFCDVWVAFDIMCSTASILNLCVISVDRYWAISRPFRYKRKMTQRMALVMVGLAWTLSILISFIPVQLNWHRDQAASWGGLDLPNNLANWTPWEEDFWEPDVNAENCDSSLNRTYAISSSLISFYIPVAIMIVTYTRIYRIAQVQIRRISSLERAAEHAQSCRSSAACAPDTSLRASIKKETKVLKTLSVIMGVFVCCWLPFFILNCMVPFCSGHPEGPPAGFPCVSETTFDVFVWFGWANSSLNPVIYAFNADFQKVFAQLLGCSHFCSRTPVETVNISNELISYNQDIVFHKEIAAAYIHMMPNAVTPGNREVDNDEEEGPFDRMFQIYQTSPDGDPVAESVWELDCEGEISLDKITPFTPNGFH
Method in brief: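 Radioligand binding with [3H]SCH 23390 on human D5 stably expressed in HEK293 cells, in 96-well format. Incubation 90 min at 27 °C, stopped by rapid filtration. Ki was calculated from IC50 by Cheng-Prusoff. At least two independent experiments, each in triplicate.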

D(1A) dopamine receptor [5] = biological target: T3, D(1A) dopamine receptor; experiment: Displacement of [3H]SCH 23390 from human D1 dopamine receptor expressed in HEK293 cells; format: cell-based; method in brief: as §3
D(1B) dopamine receptor [6] = biological target: T4, D(1B) dopamine receptor; experiment: Activity at human D5 dopamine receptor expressed in HEK293 cells by calcium fluorescence assay; format: functional, cell-based
[7] = biological target: T5, D(4) dopamine receptor (Homo sapiens) (UniProt P21917); experiment: as §2; format: cell-based; method in brief: as §3
T5 sequence (whole entry): T1 sequence (P21917 whole entry)

Sequence of D(3) dopamine receptor (P35462 whole entry): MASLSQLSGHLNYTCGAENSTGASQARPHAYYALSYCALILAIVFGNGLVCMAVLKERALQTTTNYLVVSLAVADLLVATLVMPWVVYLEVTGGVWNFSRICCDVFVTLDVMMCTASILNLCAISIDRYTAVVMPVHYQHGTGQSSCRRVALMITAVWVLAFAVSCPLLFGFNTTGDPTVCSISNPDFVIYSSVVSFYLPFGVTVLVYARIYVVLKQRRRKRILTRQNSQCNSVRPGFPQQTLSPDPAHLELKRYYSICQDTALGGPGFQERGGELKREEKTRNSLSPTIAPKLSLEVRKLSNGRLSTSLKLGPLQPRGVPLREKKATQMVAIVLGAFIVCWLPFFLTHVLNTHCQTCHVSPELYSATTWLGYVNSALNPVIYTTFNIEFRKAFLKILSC

SMILES | Ki (D(3) dopamine receptor) | Ki (D(4) dopamine receptor) | Ki (D(2) dopamine receptor [1]) | Ki (D(1A) dopamine receptor [2]) | Ki (D(2) dopamine receptor [3]) | Ki (D(1B) dopamine receptor [4]) | Ki (D(1A) dopamine receptor [5]) | Ki (D(1B) dopamine receptor [6]) | Activity (D(2) dopamine receptor [1]) | Activity (D(3) dopamine receptor) | Activity (D(1A) dopamine receptor [2]) | Activity (D(2) dopamine receptor [3]) | Activity (D(1B) dopamine receptor [4]) | Activity [7] | Activity (D(1A) dopamine receptor [5]) | Activity (D(1B) dopamine receptor [6])
CN1CCc2ccccc2Cc2[nH]c3ccccc3c2CC1 | 25.9 nM | 108 nM |  |  |  |  |  |  |  |  |  |  |  |  |  | 
CN1CCCc2c([nH]c3ccccc23)Cc2ccccc2CC1 | 521 nM | 184 nM | 38 nM | 304 nM | 143 nM | 92 nM | 163 nM | 71.6 nM |  |  |  |  |  |  |  | 
c1ccc2c(c1)CCN1CCCc3c([nH]c4ccccc34)C21 (centres undefined) |  |  |  |  |  |  |  |  | inactive | inactive | inactive | inactive | inactive | inactive | inactive | inactive
CN1CCCc2ccccc2Cc2[nH]c3ccccc3c2CC1 | 278 nM | 98.4 nM | 1.5 nM | 2.8 nM | 14.5 nM | 0.61 nM | 2.2 nM | 2.8 nM |  |  |  |  |  |  |  | 
c1ccc2c(c1)CCCN1CCc3c([nH]c4ccccc34)C21 (centres undefined) |  |  |  |  |  |  |  |  | inactive | inactive | inactive | inactive | inactive | inactive | inactive | inactive

From ChEMBL document CHEMBL1137400, “Dopamine/serotonin receptor ligands. 13: Homologization of a benzindoloazecine-type dopamine receptor antagonist modulates the affinities for dopamine D(1)-D(5) receptors” (J Med Chem, 2006)
